Assay results as given in ChEMBL document CHEMBL1799934, “Irreversible Nek2 kinase inhibitors with cellular activity” (J Med Chem, 2011).
Changes are numbered by the printed parent chain. pIC50: −log10 of the molar value. Active and inactive are the calls of the source. The rule behind the calls is not given here.

Experiments:
[1] = biological target: Cyclin-dependent kinase 1/cyclin B1 (Homo sapiens, UniProt P06493); assay: Inhibition of human Cdk1/cyclinB using histone H1 as a substrate and [gamma-32P]ATP; assay type: protein-complex assay
Cyclin-dependent kinase 1/cyclin B1, sequence (P06493 whole entry): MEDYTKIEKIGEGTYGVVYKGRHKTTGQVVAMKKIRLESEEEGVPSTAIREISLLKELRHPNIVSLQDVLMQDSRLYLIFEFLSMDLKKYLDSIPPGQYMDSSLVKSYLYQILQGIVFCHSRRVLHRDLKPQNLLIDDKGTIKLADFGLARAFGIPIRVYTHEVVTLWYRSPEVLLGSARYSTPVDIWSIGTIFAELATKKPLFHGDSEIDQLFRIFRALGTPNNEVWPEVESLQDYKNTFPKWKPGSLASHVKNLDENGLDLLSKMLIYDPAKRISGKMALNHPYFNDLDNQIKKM
Cyclin-dependent kinase 1/cyclin B1, sequence (P14635 whole entry, further chain): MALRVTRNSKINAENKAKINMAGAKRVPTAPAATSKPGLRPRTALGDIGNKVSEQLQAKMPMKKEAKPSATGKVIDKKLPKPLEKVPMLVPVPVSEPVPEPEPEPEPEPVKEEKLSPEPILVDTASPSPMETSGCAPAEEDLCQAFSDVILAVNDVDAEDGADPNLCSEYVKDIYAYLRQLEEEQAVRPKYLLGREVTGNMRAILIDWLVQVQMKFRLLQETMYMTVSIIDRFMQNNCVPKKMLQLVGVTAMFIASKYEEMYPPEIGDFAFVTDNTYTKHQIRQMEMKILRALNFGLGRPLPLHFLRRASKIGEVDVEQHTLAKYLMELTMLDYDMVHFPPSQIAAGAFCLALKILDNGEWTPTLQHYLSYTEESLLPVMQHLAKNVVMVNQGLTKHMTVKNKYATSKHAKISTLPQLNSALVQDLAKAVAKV

[2] = system: A549; assay: Antimitotic activity in monastrol-arrested human A549 cells assessed as cells that exit mitosis arrest at 5 uM after 45 mins by immunofluorescence microscopic analysis; assay type: functional
[3] = biological target: T1, Serine/threonine-protein kinase Nek2 (Homo sapiens, UniProt P51955); assay: Inhibition of human Nek2 in using [gamma-32P] ATP
T1 sequence (P51955 whole entry): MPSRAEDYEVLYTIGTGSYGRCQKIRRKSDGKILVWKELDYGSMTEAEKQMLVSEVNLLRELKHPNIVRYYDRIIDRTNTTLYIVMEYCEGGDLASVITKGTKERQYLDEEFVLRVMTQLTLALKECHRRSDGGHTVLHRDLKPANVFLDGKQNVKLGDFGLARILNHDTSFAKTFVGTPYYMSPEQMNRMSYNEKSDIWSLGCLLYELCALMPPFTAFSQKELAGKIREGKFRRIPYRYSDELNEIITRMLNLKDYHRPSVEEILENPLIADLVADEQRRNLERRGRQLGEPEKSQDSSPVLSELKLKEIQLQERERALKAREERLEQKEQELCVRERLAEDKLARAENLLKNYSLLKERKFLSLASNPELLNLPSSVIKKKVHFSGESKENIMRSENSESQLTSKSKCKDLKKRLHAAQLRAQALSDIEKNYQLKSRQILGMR

[4] = biological target: T2, Serine/threonine-protein kinase Nek2 (Homo sapiens) (UniProt P51955); assay: Induction of alkylation at Cys22 position of wild type human Nek2 kinase domain amino acid 1-271 at 500 nM by electrospray mass spectrometric analysis
T2 sequence (whole entry): T1 sequence (P51955 whole entry)
Procedure, shortened: (§1)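 WT or C22V Nek2 kinase domain (50 nM) incubated with 500 nM inhibitor in PBS pH 7.4, 5% DMSO, 5 h at room temperature. Acidified to pH 3 with HCl, then LC-MS on a C18 protein column with acetonitrile/formic acid gradient and ESI detection. Spectra deconvoluted to single masses of protein and adducts.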

[5] = system: T3, Serine/threonine-protein kinase Nek2 (Homo sapiens), P51955 [C22V]; assay: Induction of alkylation at Cys22 position of human Nek2 C22V mutant kinase domain amino acid 1-271 at 500 nM by electrospray mass spectrometric analysis; procedure, shortened: as §1
T3 sequence (whole entry): T1 sequence (P51955 whole entry) with C22V

[6] = biological target: T2, Serine/threonine-protein kinase Nek2 (Homo sapiens); assay: Inhibition of human Nek2 at 5 uM using [gamma-32P] ATP
[7] = biological target: Serine/threonine-protein kinase Nek2 (Homo sapiens, UniProt P51955, C22V); assay: Inhibition of human Nek2 C22V mutant using [gamma-32P] ATP
Serine/threonine-protein kinase Nek2 (Homo sapiens, UniProt P51955, C22V), sequence (P51955 whole entry C22V): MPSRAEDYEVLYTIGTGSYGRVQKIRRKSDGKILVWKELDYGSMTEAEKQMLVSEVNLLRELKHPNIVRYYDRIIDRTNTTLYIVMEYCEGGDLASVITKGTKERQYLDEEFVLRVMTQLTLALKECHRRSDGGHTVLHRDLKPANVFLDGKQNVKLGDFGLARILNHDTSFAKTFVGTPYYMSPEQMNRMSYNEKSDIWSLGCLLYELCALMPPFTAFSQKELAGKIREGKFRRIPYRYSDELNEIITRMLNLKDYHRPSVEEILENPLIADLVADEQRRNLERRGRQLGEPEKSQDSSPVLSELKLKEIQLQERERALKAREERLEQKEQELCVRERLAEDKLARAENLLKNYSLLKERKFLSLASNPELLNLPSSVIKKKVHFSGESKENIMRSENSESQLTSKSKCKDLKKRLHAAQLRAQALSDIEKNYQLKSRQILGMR

[8] = organism: Homo sapiens; assay: Ratio of IC50 for human Nek2 to IC50 for human Cdk1/cyclinB
Procedure, shortened: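 Nek2 (WT kinase domain, 15 nM) pre-incubated with inhibitor for 30 min at room temperature in HEPES pH 7.5, MgCl2, EDTA, BSA with 100 μM ATP and 3% DMSO. β-casein and [γ-32P]ATP were then added for a 30-min reaction. Cdk1/cyclin B (2 nM) was run the same way but with 38 μM ATP and histone H1 as substrate. Phosphorylation was read from nitrocellulose spots. IC50s are means of three determinations.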

[9] = system: A549; assay: Effect on chromosome congression in human A549 cells at 5 uM after 30 mins in presence of Cdk1 inhibitor 19; assay type: functional, cell-based
[10] = system: A549; assay: Induction of deffect in bipolar spindle assembly in human A549 cells at 5 uM after 30 mins in presence of Cdk1 inhibitor 19; assay type: functional, cell-based
Procedure, shortened: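 A549 cells on poly-lysine coverslips grown 24 h, held in late G2 with 5 μM 19 for 20 h, then given 5 μM test compound plus 5 μM 19 for 30 min. Washed twice into compound-free media, then 10 μM MG132 for 1 h. Fixed and immunostained for spindles and chromosomes. Bipolar spindles quantified in >160 cells/condition, mean ± SD of 3 experiments.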

[11] = system: A549; assay: Reduction in total number of mitotic cells in human A549 cells at 5 uM after 30 mins in presence of Cdk1 inhibitor 19; assay type: functional, cell-based

Compound	pIC50 [1]	Activity [2] [%]	pIC50 [3]	other results
CC#CC(=O)Nc1ccc2c(c1)/C(=C/c1[nH]c(CC)nc1C)C(=O)N2	< 4.70	33	–	–
O=C1Nc2ccc(C(=O)CCl)cc2/C1=C/c1ccc[nH]1	8.00	98	> 8.22	Activity [4]: Active; Activity [5]: inactive; inhibition [6]: 80%; pIC50 [7]: 4.85
C#CC(=O)Nc1ccc2c(c1)/C(=C/c1cnc[nH]1)C(=O)N2	> 9.00	80	6.21	–
Cc1nc[nH]c1/C=C1\C(=O)Nc2ccc(C(=O)CCl)cc21	> 9.00	100	7.70	–
O=C1Nc2ccc(C(=O)CCl)cc2/C1=C/c1cnc[nH]1	> 9.00	92	7.22	–
C#CC(=O)Nc1ccc2c(c1)/C(=C/c1[nH]cnc1C)C(=O)N2	> 9.00	99	6.41	Ratio IC50 [8]: 400
CCc1nc(C)c(/C=C2\C(=O)N(C)c3ccc(C(=O)CCl)cc32)[nH]1.Cl	–	0.9	–	–
C=CC(=O)Nc1ccc2c(c1)/C(=C/c1ccc[nH]1)C(=O)N2	–	–	–	inhibition [6]: inactive
C#CC(=O)Nc1ccc2c(c1)/C(=C/c1[nH]c(CC)nc1C)C(=O)N2	< 4.70	–	–	Activity [9]: inactive; Activity [10]: inactive; Activity [11]: inactive
C#CC(=O)Nc1ccc2c(c1)/C(=C/c1[nH]c(CC)nc1C)C(=O)N2C	< 4.70	0	< 4.70	–
CCc1nc(C)c(/C=C2\C(=O)Nc3ccc(C(C)=O)cc32)[nH]1	5.44	27	< 4.70	–
CCc1nc(C)c(/C=C2\C(=O)Nc3ccc(C(=O)CCl)cc32)[nH]1	5.60	50	6.89	–
C#CC(=O)Nc1ccc2c(c1)/C(=C/c1ccc[nH]1)C(=O)N2	7.05	78	6.04	Activity [4]: Active; Activity [5]: inactive; inhibition [6]: 80%; pIC50 [7]: 4.70
